{
  "source": "ChEMBL document CHEMBL1275556",
  "about": "“High prevalence of plasmid-mediated quinolone resistance genes qnr and aac(6')-Ib-cr in clinical isolates of Enterobacteriaceae from nine teaching hospitals in China” (2008)",
  "format_in_all_cases": "functional",
  "key": {"Escherichia coli [1]": {"tested_on": "Escherichia coli", "assay": "Antimicrobial activity against aac(6')-Ib-cr-negative Escherichia coli PU12T harboring wild-type GyrA, GyrB, ParC and qnrS genes by agar dilution method in presence of Tazobactam", "how_it_was_run": "(§1)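 Transconjugants came from conjugation of qnr and/or aac(6')-Ib-cr donors into azide-resistant E. coli J53. […] MICs were measured by CLSI agar dilution (M7-A7) and interpreted per M100-S17.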"}, "Klebsiella pneumoniae [2]": {"tested_on": "Klebsiella pneumoniae", "assay": "Antimicrobial activity against aac(6')-Ib-cr-positive Klebsiella pneumoniae SY26 harboring GyrA S83I, ParC S80I mutant, wild-type GyrB and qnrB genes by agar dilution method in presence of Tazobactam", "how_it_was_run": "(§2)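 MICs measured by CLSI agar dilution (M7-A7) and interpreted against CLSI M100-S17 breakpoints. Strains were clinical Enterobacteriaceae isolates or the azide-resistant E. coli J53 recipient.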"}, "Klebsiella pneumoniae [3]": {"tested_on": "Klebsiella pneumoniae", "assay": "Antimicrobial activity against aac(6')-Ib-cr-positive Klebsiella pneumoniae SY26T harboring wild-type GyrA, ParC, GyrB and qnrB genes by agar dilution method in presence of Tazobactam", "how_it_was_run": "(§3)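 Transconjugants were made by conjugating a qnr/aac(6')-Ib-cr donor with azide-resistant E. coli J53. Selection used Trypticase soy agar with sodium azide 150 µg/ml and sulfamethoxazole 180 µg/ml. […] MICs were read by CLSI agar dilution (M7-A7) and interpreted per M100-S17.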"}, "Enterobacter cloacae [4]": {"tested_on": "Enterobacter cloacae", "assay": "Antimicrobial activity against aac(6')-Ib-cr-negative Enterobacter cloacae WH42 harboring wild-type GyrA, ParC, GyrB and qnrA genes by agar dilution method in presence of Tazobactam", "how_it_was_run": "as §2"}, "Enterobacter cloacae [5]": {"tested_on": "Enterobacter cloacae", "assay": "Antimicrobial activity against aac(6')-Ib-cr-negative Enterobacter cloacae FJ67 harboring […] and qnrS genes by agar dilution method in presence of Tazobactam", "how_it_was_run": "(§4)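 MICs were determined by the CLSI agar dilution method (M7-A7) and interpreted against CLSI M100-S17 breakpoints.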"}, "Citrobacter freundii [6]": {"tested_on": "Citrobacter freundii", "assay": "Antimicrobial activity against aac(6')-Ib-cr-negative Citrobacter freundii JN64 harboring GyrA T83I, wild-type ParC, GyrB and qnrA genes by agar dilution method in presence of Tazobactam", "how_it_was_run": "as §4"}, "Enterobacter cloacae [7]": {"tested_on": "Enterobacter cloacae", "assay": "Antimicrobial activity against aac(6')-Ib-cr-negative Enterobacter cloacae SH39 harboring GyrA S83I, ParC S80I mutant, wild-type GyrB and qnrA genes by agar dilution method in presence of clavulanic acid", "how_it_was_run": "(§5)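 MICs were determined by CLSI agar dilution (M7-A7) and interpreted by CLSI M100-S17 breakpoints. The curator's line names the β-lactamase inhibitor added.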"}, "Enterobacter cloacae [8]": {"tested_on": "Enterobacter cloacae", "assay": "Antimicrobial activity against aac(6')-Ib-cr-negative Enterobacter cloacae SH39T harboring qnrA gene by agar dilution method"}, "Klebsiella pneumoniae [9]": {"tested_on": "Klebsiella pneumoniae", "assay": "Antimicrobial activity against aac(6')-Ib-cr-negative Klebsiella pneumoniae SY22 harboring GyrA S83I, ParC S80I mutant, wild-type GyrB and qnrS genes by agar dilution method", "how_it_was_run": "as §4"}, "Klebsiella pneumoniae [10]": {"tested_on": "Klebsiella pneumoniae", "assay": "Antimicrobial activity against aac(6')-Ib-cr-positive Klebsiella pneumoniae SY26T harboring wild-type GyrA, ParC, GyrB and qnrB genes by agar dilution method", "how_it_was_run": "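Transconjugants were made by conjugating a qnr/aac(6')-Ib-cr donor with azide-resistant E. coli J53. MICs were read by CLSI agar dilution (M7-A7) and interpreted per M100-S17.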"}, "Citrobacter freundii [11]": {"tested_on": "Citrobacter freundii", "assay": "Antimicrobial activity against aac(6')-Ib-cr-positive Citrobacter freundii TJ15T harboring wild-type GyrA, ParC, GyrB genes by agar dilution method", "how_it_was_run": "as §4"}, "Enterobacter cloacae [12]": {"tested_on": "Enterobacter cloacae", "assay": "Antimicrobial activity against aac(6')-Ib-cr-negative Enterobacter cloacae WH42 harboring wild-type GyrA, ParC, GyrB and qnrA genes by agar dilution method"}, "Enterobacter cloacae [13]": {"tested_on": "Enterobacter cloacae", "assay": "Antimicrobial activity against aac(6')-Ib-cr-negative Enterobacter cloacae WH42T harboring qnrA gene by agar dilution method in presence of clavulanic acid", "how_it_was_run": "(§6)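 Transconjugants came from conjugation of qnr and/or aac(6')-Ib-cr-carrying donors with azide-resistant E. coli J53. […] MICs were determined by CLSI agar dilution (M7-A7) and interpreted by M100-S17.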"}, "Klebsiella pneumoniae [14]": {"tested_on": "Klebsiella pneumoniae", "assay": "Antimicrobial activity against aac(6')-Ib-cr-positive Klebsiella pneumoniae WH99 harboring wild-type GyrA, ParC, GyrB and qnrB genes by agar dilution method", "how_it_was_run": "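MICs were determined on clinical isolates by CLSI agar dilution (M7-A7) and interpreted against CLSI M100-S17 breakpoints.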"}, "Klebsiella pneumoniae [15]": {"tested_on": "Klebsiella pneumoniae", "assay": "Antimicrobial activity against aac(6')-Ib-cr-positive Klebsiella pneumoniae WH99T harboring qnrB gene by agar dilution method", "how_it_was_run": "as §3"}, "Escherichia coli [16]": {"tested_on": "Escherichia coli", "assay": "Antimicrobial activity against aac(6')-Ib-cr-negative Escherichia coli PU12 harboring GyrA S83L mutant, wild-type GyrB, ParC and qnrS genes by agar dilution method in presence of clavulanic acid", "how_it_was_run": "as §5"}, "Escherichia coli [17]": {"tested_on": "Escherichia coli", "assay": "Antimicrobial activity against aac(6')-Ib-cr-positive Escherichia coli FJ3 harboring GyrA S83L, ParC S80R mutant, wild-type GyrB and qnrB genes by agar dilution method in presence of clavulanic acid", "how_it_was_run": "as §5"}, "Escherichia coli [18]": {"tested_on": "Escherichia coli", "assay": "Antimicrobial activity against aac(6')-Ib-cr-positive Escherichia coli FJ3T harboring wild-type GyrA, ParC, GyrB and qnrB genes by agar dilution method in presence of clavulanic acid", "how_it_was_run": "as §6"}, "Enterobacter cloacae [19]": {"tested_on": "Enterobacter cloacae", "assay": "Antimicrobial activity against aac(6')-Ib-cr-negative Enterobacter cloacae FJ61 harboring GyrA S83I, GyrA D87A, ParC S80I mutant, wild-type GyrB and qnrS genes by agar dilution method"}, "Enterobacter cloacae [20]": {"tested_on": "Enterobacter cloacae", "assay": "Antimicrobial activity against aac(6')-Ib-cr-negative Enterobacter cloacae FJ61T harboring qnrS gene by agar dilution method in presence of clavulanic acid", "how_it_was_run": "as §6"}, "Enterobacter cloacae [21]": {"tested_on": "Enterobacter cloacae", "assay": "Antimicrobial activity against aac(6')-Ib-cr-positive Enterobacter cloacae FJ63 harboring GyrA S83I, GyrA D87A, ParC S80I mutant, wild-type GyrB and qnrS genes by agar dilution method"}, "Enterobacter cloacae [22]": {"tested_on": "Enterobacter cloacae", "assay": "Antimicrobial activity against aac(6')-Ib-cr-positive Enterobacter cloacae FJ63T harboring qnrS gene by agar dilution method"}, "Klebsiella pneumoniae [23]": {"tested_on": "Klebsiella pneumoniae", "assay": "Antimicrobial activity against aac(6')-Ib-cr-positive Klebsiella pneumoniae GZ40T harboring qnrB gene by agar dilution method in presence of clavulanic acid", "how_it_was_run": "as §6"}, "Enterobacter cloacae [24]": {"tested_on": "Enterobacter cloacae", "assay": "Antimicrobial activity against aac(6')-Ib-cr-negative Enterobacter cloacae GZ51 harboring qnrA gene by agar dilution method in presence of clavulanic acid", "how_it_was_run": "as §5"}, "Klebsiella pneumoniae [25]": {"tested_on": "Klebsiella pneumoniae", "assay": "Antimicrobial activity against aac(6')-Ib-cr-positive Klebsiella pneumoniae JN132 harboring GyrA S83I, ParC S80I mutant, wild-type GyrB and qnrB genes by agar dilution method in presence of clavulanic acid", "how_it_was_run": "as §2"}, "Klebsiella pneumoniae [26]": {"tested_on": "Klebsiella pneumoniae", "assay": "Antimicrobial activity against aac(6')-Ib-cr-positive Klebsiella pneumoniae JN132T harboring qnrB gene by agar dilution method", "how_it_was_run": "as §3"}, "Klebsiella pneumoniae [27]": {"tested_on": "Klebsiella pneumoniae", "assay": "Antimicrobial activity against aac(6')-Ib-cr-positive Klebsiella pneumoniae JN132T harboring qnrB gene by agar dilution method in presence of clavulanic acid", "how_it_was_run": "as §1"}, "Klebsiella pneumoniae [28]": {"tested_on": "Klebsiella pneumoniae", "assay": "Antimicrobial activity against aac(6')-Ib-cr-positive Klebsiella pneumoniae JN41T harboring qnrB gene by agar dilution method in presence of clavulanic acid", "how_it_was_run": "as §6"}, "Citrobacter freundii [29]": {"tested_on": "Citrobacter freundii", "assay": "Antimicrobial activity against aac(6')-Ib-cr-positive Citrobacter freundii JS33 harboring GyrA T83I mutant, wild-type ParC, GyrB, qnrA and qnrB genes by agar dilution method", "how_it_was_run": "as §4"}, "Citrobacter freundii [30]": {"tested_on": "Citrobacter freundii", "assay": "Antimicrobial activity against aac(6')-Ib-cr-positive Citrobacter freundii JS33T harboring qnrA gene by agar dilution method", "how_it_was_run": "as §4"}},
  "data": [
    {"smiles": "CCN1CCN(C(=O)N[C@@H](C(=O)N[C@@H]2C(=O)N3[C@@H]2SC(C)(C)[C@@H]3C(=O)O)c2ccccc2)C(=O)C1=O", "note": "[PIPERACILLIN]", "values": [
      {"measurement": "MIC", "setting": "Escherichia coli [1]", "result": 1, "unit": "µg/mL"},
      {"measurement": "MIC", "setting": "Klebsiella pneumoniae [2]", "result": 16, "unit": "µg/mL"},
      {"measurement": "MIC", "setting": "Klebsiella pneumoniae [3]", "result": 2, "unit": "µg/mL"},
      {"measurement": "MIC", "setting": "Enterobacter cloacae [4]", "result": 64, "unit": "µg/mL"},
      {"measurement": "MIC", "setting": "Enterobacter cloacae [5]", "result": 1, "unit": "µg/mL"},
      {"measurement": "MIC", "setting": "Citrobacter freundii [6]", "result": "> 256", "unit": "µg/mL"}
    ]},
    {"smiles": "CO/N=C(\\C(=O)N[C@@H]1C(=O)N2C(C(=O)O)=C(COC(C)=O)CS[C@H]12)c1csc(N)n1", "note": "[CEFOTAXIME]", "values": [
      {"measurement": "MIC", "setting": "Enterobacter cloacae [7]", "result": 32, "unit": "µg/mL"},
      {"measurement": "MIC", "setting": "Enterobacter cloacae [8]", "result": 0.032, "unit": "µg/mL"},
      {"measurement": "MIC", "setting": "Klebsiella pneumoniae [9]", "result": 2, "unit": "µg/mL"},
      {"measurement": "MIC", "setting": "Klebsiella pneumoniae [10]", "result": 4, "unit": "µg/mL"},
      {"measurement": "MIC", "setting": "Citrobacter freundii [11]", "result": 0.125, "unit": "µg/mL"},
      {"measurement": "MIC", "setting": "Enterobacter cloacae [12]", "result": 256, "unit": "µg/mL"},
      {"measurement": "MIC", "setting": "Enterobacter cloacae [13]", "result": 0.032, "unit": "µg/mL"},
      {"measurement": "MIC", "setting": "Klebsiella pneumoniae [14]", "result": 32, "unit": "µg/mL"},
      {"measurement": "MIC", "setting": "Klebsiella pneumoniae [15]", "result": 16, "unit": "µg/mL"},
      {"measurement": "MIC", "setting": "Escherichia coli [16]", "result": 0.032, "unit": "µg/mL"},
      {"measurement": "MIC", "setting": "Escherichia coli [17]", "result": 0.032, "unit": "µg/mL"},
      {"measurement": "MIC", "setting": "Escherichia coli [18]", "result": 0.032, "unit": "µg/mL"},
      {"measurement": "MIC", "setting": "Enterobacter cloacae [19]", "result": 256, "unit": "µg/mL"},
      {"measurement": "MIC", "setting": "Enterobacter cloacae [20]", "result": 0.032, "unit": "µg/mL"},
      {"measurement": "MIC", "setting": "Enterobacter cloacae [21]", "result": "> 256", "unit": "µg/mL"},
      {"measurement": "MIC", "setting": "Enterobacter cloacae [22]", "result": 32, "unit": "µg/mL"},
      {"measurement": "MIC", "setting": "Klebsiella pneumoniae [23]", "result": 0.032, "unit": "µg/mL"},
      {"measurement": "MIC", "setting": "Enterobacter cloacae [24]", "result": 32, "unit": "µg/mL"},
      {"measurement": "MIC", "setting": "Klebsiella pneumoniae [25]", "result": 1, "unit": "µg/mL"},
      {"measurement": "MIC", "setting": "Klebsiella pneumoniae [26]", "result": 32, "unit": "µg/mL"},
      {"measurement": "MIC", "setting": "Klebsiella pneumoniae [27]", "result": 1, "unit": "µg/mL"},
      {"measurement": "MIC", "setting": "Klebsiella pneumoniae [28]", "result": 0.032, "unit": "µg/mL"},
      {"measurement": "MIC", "setting": "Citrobacter freundii [29]", "result": 8, "unit": "µg/mL"},
      {"measurement": "MIC", "setting": "Citrobacter freundii [30]", "result": 0.125, "unit": "µg/mL"}
    ]}
  ]
}
